From ChEMBL document CHEMBL1142961, “Novel selective inhibitors of the zinc plasmodial aminopeptidase PfA-M1 as potential antimalarial agents” (J Med Chem, 2007)

Legend:
[1] = biological target: T1, Aminopeptidase N (Plasmodium falciparum FcB1/Columbia) (UniProt O96935); assay: Inhibition of Plasmodium falciparum FcB1 M1 aminopeptidase at 10 uM
T1 sequence (whole entry): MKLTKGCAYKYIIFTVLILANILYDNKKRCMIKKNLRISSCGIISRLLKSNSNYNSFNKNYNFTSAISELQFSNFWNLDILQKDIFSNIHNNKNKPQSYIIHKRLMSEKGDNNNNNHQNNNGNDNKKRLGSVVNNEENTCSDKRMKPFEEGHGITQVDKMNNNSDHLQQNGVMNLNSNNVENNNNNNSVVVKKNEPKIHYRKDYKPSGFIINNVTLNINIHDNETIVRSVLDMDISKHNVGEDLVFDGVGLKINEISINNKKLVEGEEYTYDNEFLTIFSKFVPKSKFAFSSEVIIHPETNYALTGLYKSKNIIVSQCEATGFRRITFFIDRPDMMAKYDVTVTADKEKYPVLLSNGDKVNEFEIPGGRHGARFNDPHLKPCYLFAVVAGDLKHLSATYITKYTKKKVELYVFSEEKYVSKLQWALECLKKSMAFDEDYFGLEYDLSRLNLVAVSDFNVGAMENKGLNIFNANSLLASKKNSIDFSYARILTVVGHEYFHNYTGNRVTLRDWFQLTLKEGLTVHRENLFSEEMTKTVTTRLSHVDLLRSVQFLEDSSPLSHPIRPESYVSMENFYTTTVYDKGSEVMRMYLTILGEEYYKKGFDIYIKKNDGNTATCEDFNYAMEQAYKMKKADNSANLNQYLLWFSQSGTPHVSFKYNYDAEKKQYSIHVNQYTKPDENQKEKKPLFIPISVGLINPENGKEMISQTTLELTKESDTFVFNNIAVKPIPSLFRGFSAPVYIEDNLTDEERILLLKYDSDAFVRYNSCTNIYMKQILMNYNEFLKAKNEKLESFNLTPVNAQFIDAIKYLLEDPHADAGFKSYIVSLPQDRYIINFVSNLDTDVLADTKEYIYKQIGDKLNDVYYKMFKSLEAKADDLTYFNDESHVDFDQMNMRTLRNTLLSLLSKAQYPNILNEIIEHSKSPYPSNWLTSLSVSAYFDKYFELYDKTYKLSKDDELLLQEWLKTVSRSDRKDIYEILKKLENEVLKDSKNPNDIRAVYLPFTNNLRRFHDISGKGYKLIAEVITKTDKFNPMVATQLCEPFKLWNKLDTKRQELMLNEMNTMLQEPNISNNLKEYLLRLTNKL
Summary of the method: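 Native enzyme purified from P. falciparum FcB1, diluted 10-fold in 25 mM Tris-HCl pH 7.4. Preincubated with inhibitor for 10 min at room temperature, then Leu-pNA substrate added (0.3 mM stock, Km 0.099 mM). Kinetics followed at 405 nm at room temperature. Initial velocities normalized to a no-inhibitor control. Single-point screen at 10 µM; IC50 from velocity versus inhibitor concentration curves. Bestatin used as reference.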

[2] = biological target: T2, Aminopeptidase N (Sus scrofa) (UniProt P15145); assay: Inhibition of pig kidney microsomal APN at 10 uM
T2 sequence (whole entry): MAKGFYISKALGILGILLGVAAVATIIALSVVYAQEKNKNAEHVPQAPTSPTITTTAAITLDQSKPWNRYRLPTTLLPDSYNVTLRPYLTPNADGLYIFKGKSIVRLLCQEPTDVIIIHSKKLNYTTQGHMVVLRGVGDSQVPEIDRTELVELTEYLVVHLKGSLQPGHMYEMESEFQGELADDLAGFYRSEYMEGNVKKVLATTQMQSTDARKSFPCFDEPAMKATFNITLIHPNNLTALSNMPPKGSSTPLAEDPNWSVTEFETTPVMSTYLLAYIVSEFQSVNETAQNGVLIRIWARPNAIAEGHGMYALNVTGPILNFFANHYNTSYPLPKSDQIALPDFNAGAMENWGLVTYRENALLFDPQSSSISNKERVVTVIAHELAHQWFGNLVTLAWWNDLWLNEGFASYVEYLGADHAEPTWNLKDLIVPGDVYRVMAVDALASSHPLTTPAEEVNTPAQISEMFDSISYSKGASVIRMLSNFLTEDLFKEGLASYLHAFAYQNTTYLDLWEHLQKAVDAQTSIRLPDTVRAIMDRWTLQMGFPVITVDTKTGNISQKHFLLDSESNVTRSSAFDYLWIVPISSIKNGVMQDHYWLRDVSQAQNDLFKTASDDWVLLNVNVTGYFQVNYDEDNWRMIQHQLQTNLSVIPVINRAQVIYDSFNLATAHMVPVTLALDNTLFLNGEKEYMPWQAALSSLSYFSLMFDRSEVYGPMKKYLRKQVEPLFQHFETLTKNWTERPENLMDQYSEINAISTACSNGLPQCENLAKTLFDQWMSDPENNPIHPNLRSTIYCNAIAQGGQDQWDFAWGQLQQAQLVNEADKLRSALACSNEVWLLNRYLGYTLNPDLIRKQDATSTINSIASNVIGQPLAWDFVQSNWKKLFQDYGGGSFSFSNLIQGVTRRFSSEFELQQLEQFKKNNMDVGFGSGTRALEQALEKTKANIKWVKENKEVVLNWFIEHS
Summary of the method: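 Porcine kidney microsomal APN (ammonium sulfate suspension) diluted 600-fold in 25 mM Tris-HCl pH 7.4. Preincubated with inhibitor for 10 min at room temperature, then Leu-pNA added (0.3 mM stock). Hydrolysis followed at 405 nm at room temperature. Rates normalized to a no-inhibitor control. Single point at 10 µM; IC50 from concentration-velocity curves. Bestatin used as reference.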

Row | inhibition [1] [%] | inhibition [2] [%] | SMILES
1 | -4 | 11 | CN(CCCCc1ccccc1)C(=O)CC(=O)NO
2 | 4 | 34 | NC(C(=O)NO)C(=O)N(CCc1ccccc1)Cc1ccccc1 (stereo unspecified)
3 | 22 | 45 | CC(C)CN(CCCCc1ccccc1)C(=O)CC(=O)NO
4 | 61 | 93 | CC(C)CC(C(=O)NO)C(=O)NC1Cc2ccccc2C1 (stereo unspecified)
5 | 6 | 16 | O=C(CC(=O)NCc1ccc(F)cc1)NO
6 | 53 | 29 | O=C(NO)C(Cc1ccccc1)C(=O)N1CCN(Cc2ccc3c(c2)OCO3)CC1 (stereo unspecified)
7 | -2 | 11 | NC(C(=O)NO)C(=O)N1CCN(c2ccccc2)CC1 (stereo unspecified)
8 | -3 | 23 | NC(C(=O)NO)C(=O)N1CCN(Cc2ccc3c(c2)OCO3)CC1 (stereo unspecified)
9 | 38 | 103 | CC(C)CC(C(=O)NO)C(=O)N1CCN(c2ccccc2)CC1 (stereo unspecified)
10 | 7 | 26 | CC(C)CC(C(=O)NO)C(=O)N1CCC2(CC1)C(=O)NCN2c1ccccc1 (stereo unspecified)
11 | 5 | 72 | O=C(NO)C(Cc1cccc(Oc2ccccc2)c1)C(=O)NC1CCN(Cc2ccccc2)CC1 (stereo unspecified)
12 | -8 | 25 | NC(C(=O)NO)C(=O)NCCc1ccccc1 (stereo unspecified)
13 | 38 | 63 | O=C(NO)C(Cc1cccc(Oc2ccccc2)c1)C(=O)N1CCN(c2ccccc2)CC1 (stereo unspecified)
14 | 7 | 32 | O=C(NO)C(Cc1ccccc1)C(=O)N1CCC2(CCNc3ccccc3O2)CC1 (stereo unspecified)
15 | 21 | 19 | CC(C)CC(C(=O)NO)C(=O)N1CCN(Cc2ccc3c(c2)OCO3)CC1 (stereo unspecified)
16 | 45 | 28 | CC(C)CN(CCCCc1ccccc1)C(=O)C(Cc1ccccc1)C(=O)NO (stereo unspecified)
17 | 2 | 37 | NC(C(=O)NO)C(=O)N[C@H]1CCN(Cc2ccccc2)C1 (stereo partly specified)
18 | 45 | 39 | NC(C(=O)NO)C(=O)N1CCC(Cc2ccccc2)CC1 (stereo unspecified)
19 | 22 | 32 | CN(CCCNC(=O)CC(=O)NO)c1ccccc1
20 | -1 | 29 | CN(Cc1ccccc1)C(=O)C(N)C(=O)NO (stereo unspecified)

Row | inhibition [1] [%] | inhibition [2] [%] | SMILES
21 | 97 | 31 | O=C(NO)C(Cc1cccc(Oc2ccccc2)c1)C(=O)N1CCN(Cc2ccc3c(c2)OCO3)CC1 (stereo unspecified)
22 | 88 | 98 | Cc1ccccc1CNC(=O)C(CC(C)C)C(=O)NO (stereo unspecified)
23 | 30 | 86 | CC(C)CC(C(=O)NO)C(=O)NCCc1ccccn1 (stereo unspecified)
24 | 29 | 28 | CC(C)CC(C(=O)NO)C(=O)N1CCN(Cc2ccccc2)CC1 (stereo unspecified)
25 | 5 | 54 | NC(C(=O)NO)C(=O)NCc1ccc(Cl)cc1 (stereo unspecified)
26 | -2 | 27 | O=C(CC(=O)NCCc1ccccc1)NO
27 | 65 | 83 | O=C(NO)C(Cc1ccccc1)C(=O)NCCC(c1ccccc1)c1ccccc1 (stereo unspecified)
28 | -7 | 22 | NC(C(=O)NO)C(=O)NCCc1ccccn1 (stereo unspecified)
29 | 67 | 85 | O=C(NO)C(Cc1cccc(Oc2ccccc2)c1)C(=O)NCCc1ccccn1 (stereo unspecified)
30 | 10 | 77 | NC(C(=O)NO)C(=O)NCc1ccccc1 (stereo unspecified)
31 | -2 | 16 | O=C(CC(=O)NCCc1ccccn1)NO
32 | 59 | 76 | O=C(NO)C(Cc1ccccc1)C(=O)NCCNc1cccc2ccccc12 (stereo unspecified)
33 | 36 | 52 | CC(C)CN(CCCCc1ccccc1)C(=O)C(Cc1cccc(Oc2ccccc2)c1)C(=O)NO (stereo unspecified)
34 | 1 | 40 | O=C(CC(=O)NCc1ccc(C(F)(F)F)cc1)NO
35 | 50 | 87 | O=C(CC(=O)NCCC(c1ccccc1)c1ccccc1)NO
36 | 35 | 22 | O=C(NO)C(Cc1cccc(Oc2ccccc2)c1)C(=O)NCc1ccc(F)cc1 (stereo unspecified)
37 | 50 | 59 | O=C(NO)C(Cc1cccc(Oc2ccccc2)c1)C(=O)NCCC(c1ccccc1)c1ccccc1 (stereo unspecified)
38 | -9 | 11 | O=C(CC(=O)N1CCN(c2ccccc2)CC1)NO
39 | 76 | 53 | CN(CCCCc1ccccc1)C(=O)C(Cc1ccccc1)C(=O)NO (stereo unspecified)
40 | 32 | 17 | Cc1ccccc1CNC(=O)CC(=O)NO

Row | inhibition [1] [%] | inhibition [2] [%] | SMILES
41 | 99 | 86 | Cc1ccccc1CNC(=O)C(Cc1cccc(Oc2ccccc2)c1)C(=O)NO (stereo unspecified)
42 | 9 | 23 | Cc1ccccc1CNC(=O)C(N)C(=O)NO (stereo unspecified)
43 | 5 | 19 | O=C(CC(=O)N1CCC2(CC1)C(=O)NCN2c1ccccc1)NO
44 | 20 | 46 | O=C(NO)C(Cc1ccccc1)C(=O)N1CCN(c2ccccc2)CC1 (stereo unspecified)
45 | 44 | 55 | O=C(CC(=O)NCc1cccc(Oc2ccccc2)c1)NO
46 | 5 | 32 | O=C(CC(=O)N(CCc1ccccc1)Cc1ccccc1)NO
47 | -4 | 9 | CN(Cc1ccccc1)C(=O)CC(=O)NO
48 | 15 | 54 | CC(C)CC(C(=O)NO)C(=O)N1CCC(n2c(=O)[nH]c3ccccc32)CC1 (stereo unspecified)
49 | 49 | 32 | NC(C(=O)NO)C(=O)N1CCc2ccccc2C1 (stereo unspecified)
50 | 77 | 83 | CN(CCCNC(=O)C(Cc1cccc(Oc2ccccc2)c1)C(=O)NO)c1ccccc1 (stereo unspecified)
51 | 45 | 36 | CN(Cc1ccccc1)C(=O)C(Cc1ccccc1)C(=O)NO (stereo unspecified)
52 | 43 | 72 | O=C(NO)C(Cc1cccc(Oc2ccccc2)c1)C(=O)NC1Cc2ccccc2C1 (stereo unspecified)
53 | 41 | 86 | O=C(NO)C(Cc1cccc(Oc2ccccc2)c1)C(=O)N[C@H]1CCN(Cc2ccccc2)C1 (stereo partly specified)
54 | 18 | -5 | NC(C(=O)NO)C(=O)N1CCN(Cc2ccccc2)CC1 (stereo unspecified)
55 | 42 | 105 | CC(C)CC(C(=O)NO)C(=O)N(CCc1ccccc1)Cc1ccccc1 (stereo unspecified)
56 | 8 | 62 | NC(C(=O)NO)C(=O)NCCC(c1ccccc1)c1ccccc1 (stereo unspecified)
57 | -6 | 43 | NC(C(=O)NO)C(=O)N1CCC2(CC1)C(=O)NCN2c1ccccc1 (stereo unspecified)
58 | 68 | 69 | COc1cccc(CC(C(=O)NO)C(=O)NCc2cccc(Oc3ccccc3)c2)c1 (stereo unspecified)
